Results as given in ChEMBL document CHEMBL4828761, “Development and crystallography-aided SAR studies of multifunctional BuChE inhibitors and 5-HT6R antagonists with β-amyloid anti-aggregation properties” (Eur J Med Chem, 2021).
pIC50, pKi: −log10 of the molar value. Active and inactive are the calls of the source. The rule behind the calls is not given here.

Assays:
[1] = molecular target: 5-hydroxytryptamine receptor 6 (Homo sapiens, UniProt P50406); assay: Displacement of [3H]LSD from human 5HT6 receptor expressed in CHO-K1 membrane incubated for 60 mins by solid scintillation counting analysis; assay type: cell membranes
Cholinesterase [2] = molecular target: Cholinesterase (Equus caballus, UniProt P81908); assay: Inhibition of equine serum BuChE using BTC as substrate preincubated with enzyme for 5 mins followed by substrate addition for 5 mins by Ellman's method; assay type: cell-free
[3] = molecular target: Amyloid-beta precursor protein (Homo sapiens) (UniProt P05067); assay: Inhibition of amyloid beta (1 to 42) (unknown origin) self aggregation at 10 uM incubated for 24 to 48 hrs by Thioflavin-T based fluorometric assay; settings: time lower […], time upper 48.0 hrs
Cholinesterase [4] = molecular target: T1, Cholinesterase (Homo sapiens, UniProt P06276); assay: Inhibition of BuChE in human plasma using BTC as substrate at 10 uM preincubated with enzyme for 5 mins followed by substrate addition for 5 mins by Ellman's method relative to control; assay type: cell-free; settings: time 10.0 min
Summary of the method: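 Human plasma BuChE at 0.384 U/mL final, with DTNB in 0.1 M phosphate buffer pH 8.0. Compound at 10 µM screened, preincubated 5 min at 36 °C.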

Acetylcholinesterase = Acetylcholinesterase (Electrophorus electricus, UniProt O42275); assay: Inhibition of electric eel AchE using ATC as substrate preincubated with enzyme for 5 mins followed by substrate addition for 5 mins by Ellman's method
Summary of the method: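 Electric eel AChE at 0.384 U/mL final, with DTNB in 0.1 M phosphate pH 8.0. […] ATC solution (0.00375 M) added; A412 after 5 min. Run in triplicate; IC50 by nonlinear regression of residual activity versus concentration.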

Cholinesterase [5] = molecular target: T1, Cholinesterase; assay: Inhibition of BuChE in human plasma using BTC as substrate preincubated with enzyme for 5 mins followed by substrate addition for 5 mins by Ellman's method; assay type: cell-free
Summary of the method: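 Human plasma BuChE at 0.384 U/mL final, with DTNB in 0.1 M phosphate pH 8.0. […] BTC solution (0.00375 M) added; A412 after 5 min. Run in triplicate; IC50 from nonlinear regression of residual activity versus concentration.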

[6] = molecular target: Cholinesterase (Equus caballus) (UniProt P81908); assay: Reversible inhibition of equine serum BuChE using BTC as substrate at 10XIC50 preincubated with 100-fold diluted enzyme for 120 mins followed by substrate addition and measured after 5 mins by 100-fold dilution assay; assay type: cell-free; settings: time 125.0 min
Summary of the method: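 Equine BuChE preincubated with inhibitor at 100-fold the final enzyme concentration for 30, 60 or 120 min at 25 °C. Then diluted 100-fold into 0.1 M phosphate pH 8 with DTNB. BTC (0.00375 M) added; A412 read after 5 min. Activity recovery compared with enzyme/vehicle blanks; two independent experiments, each in quadruplicate.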

[7] = Metabolic stability in mouse liver microsomes assessed as parent compound remaining at 50 microM preincubated for 5 mins followed by incubation with NADPH regenerating system for 120 mins by UPLC-MS analysis; assay type: ADME, Microsome; settings: time 125 min, read-out: Stability
Summary of the method: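 Mouse liver microsomes 1 mg/mL in 0.1 M Tris-HCl pH 7.4 with 50 μM compound, preincubated 5 min at 37 °C, then started with NADPH regeneration system; stopped after 120 min at 37 °C with cold methanol, centrifuged, supernatant analysed by UPLC-MS for remaining parent and metabolites. Verapamil served as reference.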

[8] = Cytotoxicity against human HepG2 cells assessed as non-toxic concentration incubated for 72 hrs by MTS assay; assay type: cell-based; settings: read-out: MNCC
Summary of the method: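 HepG2 cells grown in MEM with 2 mM glutamine, 1% NEAA, 10% FBS at 37 °C, 5% CO2. Compounds tested in quadruplicate at 0.1, 1, 10 and 100 μM for 72 h; viability read by MTS (CellTiter 96 AQueous) assay. Doxorubicin 1 μM and CCCP 10 μM served as positive controls.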

[9] = Initial plasma concentration in CD-1 mouse at 3 mg/kg, iv by LC-ESI-MS/MS analysis; assay type: ADME, organism-based
Summary of the method: (§1)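 Adult male CD-1 mice (20–25 g), dosed in saline i.v. 3 mg/kg or intragastrically 30 mg/kg; 6 animals per time point. Under i.p. ketamine/xylazine anaesthesia, blood collected after decapitation into heparinized tubes, plasma separated; brain homogenized in pH 7.4 phosphate buffer (1:2.5). Acetonitrile precipitation with internal standard, LC/ESI-MS/MS on C18 with formic acid eluents; non-compartmental parameters.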

[10] = Cmax in CD-1 mouse plasma at 30 mg/kg, po measured for 480 mins by LC-ESI-MS/MS analysis; assay type: ADME, organism-based; set-up: route oral, dose 30 mg/kg, time 480 min; summary of the method: as §1
[11] = Initial drug concentration in CD-1 mouse brain at 3 mg/kg, iv by LC-ESI-MS/MS analysis; assay type: ADME, organism-based; summary of the method: as §1
[12] = Cmax in CD-1 mouse brain at 30 mg/kg, po measured for 480 mins by LC-ESI-MS/MS analysis; assay type: ADME, organism-based; set-up: route oral, dose 30 mg/kg, time 480 min; summary of the method: as §1
[13] = Tmax in CD-1 mouse plasma at 30 mg/kg, po measured for 480 mins by LC-ESI-MS/MS analysis; assay type: ADME, organism-based; summary of the method: as §1
[14] = AUC (0 to t) in CD-1 mouse plasma at 3 mg/kg, iv measured for 480 mins by LC-ESI-MS/MS analysis; assay type: ADME, organism-based; set-up: dose 3 mg/kg, time 480 min; summary of the method: as §1
[15] = AUC (0 to t) in CD-1 mouse plasma at 30 mg/kg, po measured for 480 mins by LC-ESI-MS/MS analysis; assay type: ADME, organism-based; set-up: time 480 min, dose 30 mg/kg; summary of the method: as §1
[16] = AUC (0 to t) in CD-1 mouse brain at 3 mg/kg, iv measured for 480 mins by LC-ESI-MS/MS analysis; assay type: ADME, organism-based; settings: in vivo, 8 h; summary of the method: as §1
[17] = AUC (0 to t) in CD-1 mouse brain at 30 mg/kg, po measured for 480 mins by LC-ESI-MS/MS analysis; assay type: ADME, organism-based; settings: in vivo, 8 h; summary of the method: as §1
[18] = MRT in CD-1 mouse plasma at 3 mg/kg, iv measured for 480 mins by LC-ESI-MS/MS analysis; assay type: ADME, organism-based; settings: in vivo, 8 h; summary of the method: as §1
[19] = MRT in CD-1 mouse plasma at 30 mg/kg, po measured for 480 mins by LC-ESI-MS/MS analysis; assay type: ADME, organism-based; summary of the method: as §1
[20] = MRT in CD-1 mouse brain at 3 mg/kg, iv measured for 480 mins by LC-ESI-MS/MS analysis; assay type: ADME, organism-based; summary of the method: as §1
[21] = MRT in CD-1 mouse brain at 30 mg/kg, po measured for 480 mins by LC-ESI-MS/MS analysis; assay type: ADME, organism-based; summary of the method: as §1
[22] = Oral bioavailability in CD-1 mouse at 30 mg/kg measured for 480 mins by LC-ESI-MS/MS analysis; assay type: ADME, organism-based; settings: in vivo; summary of the method: as §1
[23] = Apparent oral volume of distribution at steady state in CD-1 mouse at 30 mg/kg measured for 480 mins by LC-ESI-MS/MS analysis; assay type: ADME, organism-based; settings: in vivo; summary of the method: as §1
[24] = Apparent oral clearance in CD-1 mouse at 30 mg/kg measured for 480 mins by LC-ESI-MS/MS analysis; assay type: ADME, organism-based; settings: in vivo; summary of the method: as §1
[25] = Half life in CD-1 mouse plasma at 3 mg/kg, iv measured for 480 mins by LC-ESI-MS/MS analysis; assay type: ADME, organism-based; summary of the method: as §1
[26] = Half life in CD-1 mouse plasma at 30 mg/kg, po measured for 480 mins by LC-ESI-MS/MS analysis; assay type: ADME, organism-based; summary of the method: as §1
[27] = Half life in CD-1 mouse brain at 3 mg/kg, iv measured for 480 mins by LC-ESI-MS/MS analysis; assay type: ADME, organism-based; summary of the method: as §1
[28] = Half life in CD-1 mouse brain at 30 mg/kg, po measured for 480 mins by LC-ESI-MS/MS analysis; assay type: ADME, organism-based; summary of the method: as §1
[29] = Tmax in CD-1 mouse brain at 30 mg/kg, po measured for 480 mins by LC-ESI-MS/MS analysis; assay type: ADME, organism-based; summary of the method: as §1
[30] = Ratio of drug level in brain to plasma in CD-1 mouse at 3 mg/kg, iv by LC-ESI-MS/MS analysis; assay type: ADME, organism-based; settings: read-out: BPR; summary of the method: as §1
[31] = Ratio of drug level in brain to plasma in CD-1 mouse at 30 mg/kg, po by LC-ESI-MS/MS analysis; assay type: ADME, organism-based; settings: read-out: BPR; summary of the method: as §1
[32] = molecular target: Amyloid-beta precursor protein (Homo sapiens) (UniProt P05067); assay: Inhibition of self-induced aggregation of amyloid beta (1 to 42) (unknown origin) expressed in Escherichia coli BL21(DE3) at 10 uM incubated for 60 mins by fluorescence based analysis

Amyloid-beta precursor protein (Homo sapiens), sequence (P05067 whole entry): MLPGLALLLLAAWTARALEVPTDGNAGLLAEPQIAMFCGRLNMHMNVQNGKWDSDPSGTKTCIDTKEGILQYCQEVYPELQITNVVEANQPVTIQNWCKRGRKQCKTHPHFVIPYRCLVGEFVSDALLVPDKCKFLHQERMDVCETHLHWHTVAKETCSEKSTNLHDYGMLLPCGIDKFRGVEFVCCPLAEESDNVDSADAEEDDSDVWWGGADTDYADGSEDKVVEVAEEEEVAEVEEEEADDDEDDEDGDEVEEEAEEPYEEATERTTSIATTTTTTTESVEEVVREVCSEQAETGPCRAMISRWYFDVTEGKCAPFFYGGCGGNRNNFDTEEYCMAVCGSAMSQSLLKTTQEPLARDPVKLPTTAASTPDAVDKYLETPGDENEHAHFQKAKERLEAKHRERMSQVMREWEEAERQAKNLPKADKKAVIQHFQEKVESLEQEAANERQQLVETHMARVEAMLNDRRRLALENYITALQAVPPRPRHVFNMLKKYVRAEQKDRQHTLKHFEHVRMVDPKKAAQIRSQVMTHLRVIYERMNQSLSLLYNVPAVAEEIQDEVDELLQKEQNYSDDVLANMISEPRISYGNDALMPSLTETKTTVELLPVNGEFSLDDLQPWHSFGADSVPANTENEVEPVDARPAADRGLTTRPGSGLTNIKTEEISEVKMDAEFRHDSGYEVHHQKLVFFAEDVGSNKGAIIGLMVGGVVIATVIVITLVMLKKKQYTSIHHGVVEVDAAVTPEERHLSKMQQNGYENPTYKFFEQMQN
Cholinesterase (Equus caballus, UniProt P81908), sequence (P81908 whole entry): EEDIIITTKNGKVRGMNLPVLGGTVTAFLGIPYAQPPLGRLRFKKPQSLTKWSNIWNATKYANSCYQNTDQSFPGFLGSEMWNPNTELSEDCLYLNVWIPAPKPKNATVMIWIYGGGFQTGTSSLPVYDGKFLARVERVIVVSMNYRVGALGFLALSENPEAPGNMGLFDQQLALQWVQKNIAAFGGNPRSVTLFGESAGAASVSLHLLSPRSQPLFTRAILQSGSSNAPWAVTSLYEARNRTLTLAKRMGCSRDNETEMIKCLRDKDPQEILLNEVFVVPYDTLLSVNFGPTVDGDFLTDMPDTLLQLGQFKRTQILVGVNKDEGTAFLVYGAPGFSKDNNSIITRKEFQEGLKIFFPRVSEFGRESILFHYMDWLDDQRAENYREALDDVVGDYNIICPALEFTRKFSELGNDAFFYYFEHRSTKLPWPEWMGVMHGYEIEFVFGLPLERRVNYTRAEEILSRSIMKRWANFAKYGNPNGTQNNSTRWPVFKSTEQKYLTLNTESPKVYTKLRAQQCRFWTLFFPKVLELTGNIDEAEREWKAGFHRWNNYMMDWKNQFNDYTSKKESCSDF
Acetylcholinesterase, sequence (O42275 whole entry): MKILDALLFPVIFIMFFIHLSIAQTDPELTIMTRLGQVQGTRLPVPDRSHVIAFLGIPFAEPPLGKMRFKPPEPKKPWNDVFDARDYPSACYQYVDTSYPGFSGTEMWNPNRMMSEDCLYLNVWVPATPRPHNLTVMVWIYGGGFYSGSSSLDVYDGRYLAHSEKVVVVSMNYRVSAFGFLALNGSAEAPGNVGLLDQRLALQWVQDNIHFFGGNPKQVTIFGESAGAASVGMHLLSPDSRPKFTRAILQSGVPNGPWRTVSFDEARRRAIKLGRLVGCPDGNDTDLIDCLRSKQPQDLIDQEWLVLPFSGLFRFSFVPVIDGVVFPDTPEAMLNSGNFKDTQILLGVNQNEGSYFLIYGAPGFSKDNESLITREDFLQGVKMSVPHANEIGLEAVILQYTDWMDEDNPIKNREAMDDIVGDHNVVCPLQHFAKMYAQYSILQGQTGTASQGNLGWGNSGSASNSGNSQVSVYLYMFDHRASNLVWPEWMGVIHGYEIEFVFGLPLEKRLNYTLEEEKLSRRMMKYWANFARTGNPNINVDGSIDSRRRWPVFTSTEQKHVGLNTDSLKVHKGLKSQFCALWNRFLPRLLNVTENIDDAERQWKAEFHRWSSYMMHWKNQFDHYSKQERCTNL
T1 sequence (P06276 whole entry): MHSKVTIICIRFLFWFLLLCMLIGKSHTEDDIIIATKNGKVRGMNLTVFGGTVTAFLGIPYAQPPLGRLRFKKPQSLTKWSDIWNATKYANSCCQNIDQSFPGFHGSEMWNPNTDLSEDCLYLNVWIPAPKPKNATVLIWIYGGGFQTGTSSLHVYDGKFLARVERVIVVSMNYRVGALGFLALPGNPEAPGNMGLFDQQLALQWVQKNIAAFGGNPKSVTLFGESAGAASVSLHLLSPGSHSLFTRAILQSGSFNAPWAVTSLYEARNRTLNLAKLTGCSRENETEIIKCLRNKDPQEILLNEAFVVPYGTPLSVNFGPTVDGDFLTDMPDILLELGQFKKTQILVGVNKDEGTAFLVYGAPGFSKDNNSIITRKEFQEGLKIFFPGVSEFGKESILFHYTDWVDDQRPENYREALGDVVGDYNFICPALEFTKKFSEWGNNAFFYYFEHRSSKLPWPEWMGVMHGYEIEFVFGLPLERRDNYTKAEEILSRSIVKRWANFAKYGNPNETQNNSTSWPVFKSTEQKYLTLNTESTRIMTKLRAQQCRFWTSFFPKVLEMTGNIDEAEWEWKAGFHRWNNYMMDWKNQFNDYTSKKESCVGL
5-hydroxytryptamine receptor 6, sequence (P50406 whole entry): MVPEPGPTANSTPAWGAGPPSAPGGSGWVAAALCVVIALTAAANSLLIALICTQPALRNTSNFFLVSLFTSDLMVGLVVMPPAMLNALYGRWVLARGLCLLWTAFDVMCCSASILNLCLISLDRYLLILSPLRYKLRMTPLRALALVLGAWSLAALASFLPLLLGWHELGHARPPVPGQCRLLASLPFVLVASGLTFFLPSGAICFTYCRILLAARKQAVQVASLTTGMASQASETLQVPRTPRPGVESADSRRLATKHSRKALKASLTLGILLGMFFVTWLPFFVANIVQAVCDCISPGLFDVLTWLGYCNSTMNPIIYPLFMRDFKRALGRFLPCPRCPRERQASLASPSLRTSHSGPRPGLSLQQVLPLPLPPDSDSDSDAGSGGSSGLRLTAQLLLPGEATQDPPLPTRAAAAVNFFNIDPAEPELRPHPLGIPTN
Cholinesterase (Equus caballus), sequence (P81908 whole entry): as the sequence (P81908 whole entry) above

Cc1cccc(CNCCOc2cccc3c2CC(=O)N3Cc2ccccc2)c1
pKi [1]: 7.28 | pIC50 (Cholinesterase [2]): 5.73 | inhibition [3]: 58.5% | inhibition (Cholinesterase [4]): < 50% | pIC50 (Acetylcholinesterase): 5.89

CC(C)(C)OC(=O)N1CCCC(CNCCOc2cccc3c2CCN3Cc2ccccc2)C1 (stereo not drawn)
pKi [1]: 5.97 | pIC50 (Cholinesterase [2]): 7.59 | pIC50 (Cholinesterase [5]): 6.76 | inhibition [3]: 79.7% | inhibition (Cholinesterase [4]): > 50% | inhibition [6]: Active

CC(C)(C)OC(=O)N1CCCC(CNCCOc2cccc3c2ccn3Cc2ccccc2)C1 (stereo not drawn)
pKi [1]: 6.43 | pIC50 (Cholinesterase [2]): 7.96 | pIC50 (Cholinesterase [5]): 6.94 | inhibition [3]: 79.4% | inhibition (Cholinesterase [4]): > 50% | inhibition [6]: Active

O=S(=O)(c1ccccc1)n1ccc2c(OCCNCc3ccccc3)cccc21
pIC50 (Cholinesterase [2]): 6.32 | pIC50 (Cholinesterase [5]): 5.79 | remaining at 2 h, 50 µM [7]: 57% | MNTC at 72 h [8]: ≤ 10000 nM

O=S(=O)(c1ccccc1)n1ccc2c(OCCNCC3CCCCC3)cccc21
pIC50 (Cholinesterase [2]): 7.05 | pIC50 (Cholinesterase [5]): 6.26 | remaining at 2 h, 50 µM [7]: 59% | MNTC at 72 h [8]: ≤ 1000 nM | C0 [9]: 176 ng/mL | Cmax [10]: 532 ng/mL | C0 [11]: 404 ng/mL | Cmax [12]: 2800 ng/mL | Tmax [13]: 1 h | AUC(0-t) at 8 h [14]: 627 ng·h/mL | AUC(0-t) at 8 h [15]: 1800 ng·h/mL | AUCt [16]: 125194 ng·min/g | AUCt [17]: 734469 ng·min/g | MRT [18]: 3.18 h | MRT [19]: 3.24 h | MRT [20]: 2.83 h | MRT [21]: 3.24 h | bioavailability [22]: 28.7% | Vd/F [23]: 81.4 L/kg | CL/F [24]: 189 mL/min/kg | half-life [25]: 5.53 h | half-life [26]: 4.97 h | half-life [27]: 2.97 h | half-life [28]: 3 h | Tmax [29]: 1 h | Kp [30]: 3.33 | Kp [31]: 6.79

O=c1[nH]c2c(OCCNCc3ccccc3)cccc2n1Cc1ccccc1
pKi [1]: 6.84 | pIC50 (Cholinesterase [2]): 5.73 | inhibition [3]: 32.9% | inhibition (Cholinesterase [4]): < 50% | pIC50 (Acetylcholinesterase): 5.97

CC(C)(C)OC(=O)N1CCCC(CNCCOc2cccc3c2ccn3S(=O)(=O)c2ccccc2)C1 (stereo not drawn)
pIC50 (Cholinesterase [2]): 6.90 | pIC50 (Cholinesterase [5]): 6.69 | remaining at 2 h, 50 µM [7]: 0% | MNTC at 72 h [8]: ≤ 1000 nM

O=C1Cc2c(OCCNCc3ccccc3)cccc2N1Cc1ccccc1
pKi [1]: 7.26 | pIC50 (Cholinesterase [2]): 5.35 | inhibition [3]: 42.4% | inhibition (Cholinesterase [4]): < 50% | pIC50 (Acetylcholinesterase): 5.77

Cc1cccc(CNCCOc2cccc3c2[nH]c(=O)n3Cc2ccccc2)c1
pKi [1]: 6.68 | pIC50 (Cholinesterase [2]): 5.82 | inhibition [3]: 64.3% | inhibition (Cholinesterase [4]): < 50% | pIC50 (Acetylcholinesterase): 5.75

O=S(=O)(c1ccccc1)n1ccc2c(N3CCN(CCCCCCNc4c5c(nc6ccccc46)CCCC5)CC3)cccc21
inhibition [32]: 30%
